Results reported in ChEMBL document CHEMBL3877241 (J Med Chem, 2016).

Columns and labels:
Histone deacetylase 1 = Histone deacetylase 1 (Homo sapiens, UniProt Q13547); assay: Inhibition of full length human recombinant C-terminal FLAG/His-tagged HDAC1 (1 to 482 residues) expressed in sf21 cells preincubated with enzyme followed by fluorogenic Arg-His-Lys-Lys(Ac)-AMC substrate addition measured after 2 hrs by fluorescence assay
[1] = target: T1, Protein deacetylase HDAC6 (Homo sapiens, UniProt Q9UBN7); assay: Inhibition of full length human recombinant N-terminal GST-tagged HDAC6 (1 to 1215 residues) expressed in sf9 cells preincubated with enzyme followed by fluorogenic Arg-His-Lys-Lys(Ac)-AMC substrate addition measured after 2 hrs by fluorescence assay
T1 sequence (Q9UBN7 whole entry): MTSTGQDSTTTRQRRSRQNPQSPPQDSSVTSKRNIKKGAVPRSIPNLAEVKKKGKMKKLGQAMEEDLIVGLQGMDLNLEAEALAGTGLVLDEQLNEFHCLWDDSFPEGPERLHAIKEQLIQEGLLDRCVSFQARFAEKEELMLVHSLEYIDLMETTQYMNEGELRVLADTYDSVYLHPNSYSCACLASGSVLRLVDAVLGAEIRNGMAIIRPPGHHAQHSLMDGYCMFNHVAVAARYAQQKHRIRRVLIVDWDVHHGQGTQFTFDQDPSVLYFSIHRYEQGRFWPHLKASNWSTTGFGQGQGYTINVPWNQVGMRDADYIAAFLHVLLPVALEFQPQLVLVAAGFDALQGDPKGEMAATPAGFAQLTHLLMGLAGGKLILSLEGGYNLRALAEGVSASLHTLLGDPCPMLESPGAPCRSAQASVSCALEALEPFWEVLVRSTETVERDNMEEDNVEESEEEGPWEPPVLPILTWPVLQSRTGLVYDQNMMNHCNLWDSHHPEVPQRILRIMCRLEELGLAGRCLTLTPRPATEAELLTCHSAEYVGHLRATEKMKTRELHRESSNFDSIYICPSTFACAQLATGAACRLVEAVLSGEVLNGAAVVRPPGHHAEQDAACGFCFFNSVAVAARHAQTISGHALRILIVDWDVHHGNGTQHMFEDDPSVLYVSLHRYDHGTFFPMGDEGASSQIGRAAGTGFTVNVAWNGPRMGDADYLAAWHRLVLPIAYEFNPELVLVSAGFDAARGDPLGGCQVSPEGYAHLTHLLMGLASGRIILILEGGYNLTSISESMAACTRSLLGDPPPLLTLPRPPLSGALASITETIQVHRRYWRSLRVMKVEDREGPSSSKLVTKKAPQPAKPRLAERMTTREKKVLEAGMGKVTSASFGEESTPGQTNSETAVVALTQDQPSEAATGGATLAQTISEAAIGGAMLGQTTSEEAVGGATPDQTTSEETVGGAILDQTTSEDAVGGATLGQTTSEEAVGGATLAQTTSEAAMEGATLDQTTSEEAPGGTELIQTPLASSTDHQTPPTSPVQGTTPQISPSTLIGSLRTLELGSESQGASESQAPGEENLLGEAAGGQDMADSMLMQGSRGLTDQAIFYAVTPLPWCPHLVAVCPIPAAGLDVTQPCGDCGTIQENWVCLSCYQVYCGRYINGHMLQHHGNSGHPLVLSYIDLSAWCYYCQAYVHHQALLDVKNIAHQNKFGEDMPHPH

[2] = target: T2, Tyrosine-protein kinase JAK2 (Homo sapiens, UniProt O60674); assay: Inhibition of JAK2 (unknown origin) preincubated for 20 mins followed by [33P]ATP addition measured after 120 mins by Hotspot assay
[3] = Antiproliferative activity against human MDA-MB-231 cells after 72 hrs by MTT assay; assay type: functional, cell-based; settings: MDA-MB-231, 72 h
[4] = Antiproliferative activity against human HCT116 cells after 72 hrs by MTT assay; assay type: functional, cell-based; settings: HCT-116, 72 h
Procedure, shortened: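 MTT viability after 72 h exposure. Cells seeded at 2500/well and left 24 h before compound addition; DMSO at 0.5% v/v final. MTT added in FBS-free medium for 3 h at 37 °C, formazan dissolved in DMSO, absorbance read at 570 nm. IC50 from a sigmoidal fit of % viability vs log concentration; triplicates on separate occasions using two different stock solutions.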

[5] = Antiproliferative activity against human PC3 cells after 72 hrs by MTT assay; assay type: functional, cell-based; settings: PC-3, 72 h
[6] = Antiproliferative activity against human MCF7 cells after 72 hrs by MTT assay; assay type: functional, cell-based; settings: MCF7, 72 h
[7] = Antiproliferative activity against human HL60 cells; assay type: functional, cell-based; settings: HL-60
cells = assay type: functional, cell-based; settings: Homo sapiens, HEL 92.1.7, 36 h
[8] = Antiproliferative activity against human Jurkat cells; assay type: functional, cell-based
[9] = target: T2, Tyrosine-protein kinase JAK2; assay: Inhibition of JAK2 (unknown origin)
[10] = target: T3, Protein deacetylase HDAC6 (Homo sapiens) (UniProt Q9UBN7); assay: Inhibition of full length human recombinant N-terminal GST-tagged HDAC6 (1 to 1215 residues) expressed in sf9 cells at 10 uM preincubated with enzyme followed by fluorogenic Arg-His-Lys-Lys(Ac)-AMC substrate addition measured after 2 hrs by fluorescence assay relative to control
T3 sequence (whole entry): T1 sequence (Q9UBN7 whole entry)

[11] = Antiproliferative activity against mouse TAMH cells after 24 hrs by CellTiter-Glo assay; assay type: ADME, cell-based
[12] = Therapeutic index, ratio of IC50 for mouse TAMH cells to IC50 for human cancer cells; settings: cancer cell lines
[13] = Half life in rat liver microsomes at 3 uM preincubated for 5 mins followed by NADPH addition by LC-MS/MS analysis; assay type: ADME
Procedure, shortened: (§1)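 Male and female rat liver microsomes (0.3 mg protein/mL final) with compound at 3 μM final in 0.1 M phosphate buffer pH 7.4. Preincubated 5 min at 37 °C, then started with NADPH (1 mM final). Sampled at 0, 5, 10, 15, 30 and 45 min and quenched with cold acetonitrile containing internal standard. Read by LC-MS/MS; run in triplicate; midazolam (3 μM) as positive control.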

[14] = Apparent intrinsic clearance in rat liver microsomes at 3 uM preincubated for 5 mins followed by NADPH addition measured after 45 mins by LC-MS/MS analysis; assay type: ADME; settings: read-out: CLH(app); procedure, shortened: as §1
[15] = Antiproliferative activity against human OPM2 cells after 48 hrs by CellTiter-Glo assay; assay type: functional, cell-based; settings: OPM-2, 48 h
Procedure, shortened: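 OPM2 grown in RPMI 1640 with 10% FBS and penicillin/streptomycin at 37 °C, 5% CO2. Treated at 25,000 cells/well in triplicate for 48 h. Viability read by CellTiter-Glo luminescence. IC50 taken from a sigmoidal fit of % viability vs log concentration.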

T2 sequence (O60674 whole entry): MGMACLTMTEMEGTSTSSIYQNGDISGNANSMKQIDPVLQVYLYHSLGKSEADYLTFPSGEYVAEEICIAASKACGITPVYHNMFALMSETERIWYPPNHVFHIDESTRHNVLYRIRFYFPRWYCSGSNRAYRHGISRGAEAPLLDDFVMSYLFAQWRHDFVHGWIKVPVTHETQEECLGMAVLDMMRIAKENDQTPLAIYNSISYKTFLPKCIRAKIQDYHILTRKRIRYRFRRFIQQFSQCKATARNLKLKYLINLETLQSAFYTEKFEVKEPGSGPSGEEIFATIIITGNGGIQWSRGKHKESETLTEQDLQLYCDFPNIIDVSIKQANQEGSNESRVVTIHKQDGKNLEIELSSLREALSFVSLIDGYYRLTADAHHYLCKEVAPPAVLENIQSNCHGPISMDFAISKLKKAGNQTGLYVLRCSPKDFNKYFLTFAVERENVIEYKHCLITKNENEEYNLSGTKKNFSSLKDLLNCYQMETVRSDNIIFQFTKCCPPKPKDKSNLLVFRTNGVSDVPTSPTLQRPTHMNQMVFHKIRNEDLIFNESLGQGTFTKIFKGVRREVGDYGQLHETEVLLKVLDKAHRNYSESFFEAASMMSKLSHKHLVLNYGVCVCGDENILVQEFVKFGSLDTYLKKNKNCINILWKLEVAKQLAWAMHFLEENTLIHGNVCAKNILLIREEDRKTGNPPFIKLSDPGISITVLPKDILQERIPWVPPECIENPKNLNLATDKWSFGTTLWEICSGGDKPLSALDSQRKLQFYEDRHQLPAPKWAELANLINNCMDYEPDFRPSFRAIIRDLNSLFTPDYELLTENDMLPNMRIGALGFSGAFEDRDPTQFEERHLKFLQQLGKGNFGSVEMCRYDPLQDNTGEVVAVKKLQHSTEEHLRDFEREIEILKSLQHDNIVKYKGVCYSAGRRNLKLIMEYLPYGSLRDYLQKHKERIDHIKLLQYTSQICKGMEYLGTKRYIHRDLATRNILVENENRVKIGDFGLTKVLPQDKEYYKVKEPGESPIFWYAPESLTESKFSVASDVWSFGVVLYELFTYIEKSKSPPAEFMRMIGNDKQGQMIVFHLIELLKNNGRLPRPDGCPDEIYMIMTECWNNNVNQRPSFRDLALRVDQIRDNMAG
Sequence of Histone deacetylase 1 (Q13547 whole entry, the tested form may be a part): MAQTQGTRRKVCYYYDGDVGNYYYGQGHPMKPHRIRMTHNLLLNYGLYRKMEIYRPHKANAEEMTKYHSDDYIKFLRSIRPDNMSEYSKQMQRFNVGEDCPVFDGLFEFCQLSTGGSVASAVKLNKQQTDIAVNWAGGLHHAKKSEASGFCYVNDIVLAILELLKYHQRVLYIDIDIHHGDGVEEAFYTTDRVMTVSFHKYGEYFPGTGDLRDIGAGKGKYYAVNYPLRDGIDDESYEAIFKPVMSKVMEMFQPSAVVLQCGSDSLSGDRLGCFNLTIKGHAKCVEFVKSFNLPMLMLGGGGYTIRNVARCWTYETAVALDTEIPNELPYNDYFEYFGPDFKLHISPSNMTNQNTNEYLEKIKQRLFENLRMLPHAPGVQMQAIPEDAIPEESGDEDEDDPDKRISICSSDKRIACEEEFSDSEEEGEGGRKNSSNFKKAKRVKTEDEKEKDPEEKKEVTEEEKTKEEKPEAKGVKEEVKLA

| SMILES | IC50 [1] [µM] | IC50 [2] [µM] | IC50 [3] [µM] | IC50 [4] [µM] | IC50 [5] [µM] | IC50 [6] [µM] | also measured |
| --- | --- | --- | --- | --- | --- | --- | --- |
| O=C(NO)C1CCN(CCOc2ccc3cc2COC/C=C/COCc2cccc(c2)-c2ccnc(n2)N3)CC1 | 0.899 | 0.00097 | 3.41 | 1.2 | 2.79 | 1.68 | – |
| O=C(O)c1ccc(OCCOc2ccc3cc2COC/C=C/COCc2cccc(c2)-c2ccnc(n2)N3)cc1 | > 100 | – | 54.2 | 29.7 | – | – | IC50 [9]: < 0.039 µM |
| O=C(O)c1ccc(NCCOc2ccc3cc2COC/C=C/COCc2cccc(c2)-c2ccnc(n2)N3)cc1 | 64 | < 0.039 | 46 | – | – | – | – |
| O=C(CCCCCCC(=O)Nc1ccc(NCCOc2ccc3cc2COC/C=C/COCc2cccc(c2)-c2ccnc(n2)N3)cc1)NO | 0.0023 | 0.03 | 3.43 | – | > 100 | – | IC50 [7]: > 4 µM; IC50 (cells): > 2 µM; IC50 [8]: > 4 µM |
| O=C(NO)c1ccc(NCCOc2ccc3cc2COC/C=C/COCc2cccc(c2)-c2ccnc(n2)N3)cc1 | 0.395 | 0.00171 | 8.69 | 3.2 | 4.58 | 3.84 | – |
| CN1CCc2c(c3ccccc3n2Cc2ccc(C(=O)NO)cc2)C1 [TUBASTATIN A] | – | – | 10.4 | 2 | 8.6 | 3.7 | IC50 [7]: > 4 µM; IC50 (cells): > 2 µM; IC50 [8]: > 4 µM |
| O=C(CCCCCC(=O)Nc1ccc(NCCOc2ccc3cc2COC/C=C/COCc2cccc(c2)-c2ccnc(n2)N3)cc1)NO | 0.0025 | 0.0069 | – | – | > 100 | – | IC50 [7]: > 4 µM; IC50 (cells): > 2 µM; IC50 [8]: > 4 µM |
| O=C(NO)c1cccc(NCCOc2ccc3cc2COC/C=C/COCc2cccc(c2)-c2ccnc(n2)N3)c1 | 2.9 | 0.009 | > 50 | 2.01 | > 100 | – | – |
| O=C(O)c1cccc(NCCOc2ccc3cc2COC/C=C/COCc2cccc(c2)-c2ccnc(n2)N3)c1 | 53 | – | 21.4 | 59.2 | – | – | IC50 [9]: < 0.039 µM |
| O=C(O)CCCCCCC(=O)Nc1ccc(NCCOc2ccc3cc2COC/C=C/COCc2cccc(c2)-c2ccnc(n2)N3)cc1 | 2.6 | 0.00231 | – | 2.7 | – | – | – |
| O=C(O)CCCCCC(=O)Nc1ccc(NCCOc2ccc3cc2COC/C=C/COCc2cccc(c2)-c2ccnc(n2)N3)cc1 | – | – | – | – | – | – | inhibition [10]: 20 to 24% |
| O=C(O)C1CCN(CCOc2ccc3cc2COC/C=C/COCc2cccc(c2)-c2ccnc(n2)N3)CC1 | > 100 | – | 10.7 | 8.2 | – | – | IC50 [9]: < 0.039 µM |
| O=C(NO)c1ccc(OCCOc2ccc3cc2COC/C=C/COCc2cccc(c2)-c2ccnc(n2)N3)cc1 | 0.066 | 0.00127 | – | – | 1.6 | – | – |
| O=C(O)CCCCOc1ccc2cc1COC/C=C/COCc1cccc(c1)-c1ccnc(n1)N2 | – | – | 25.9 | 36 | – | – | IC50 [9]: < 0.039 µM |
| O=C(CCCCCCC(=O)Nc1ccccc1)NO [VORINOSTAT] | – | – | – | 1.85 | – | – | IC50 [7]: 2.28 µM; IC50 [15]: 2.91 µM |

More lines, main results first:

| IC50 [1] [µM] | IC50 [2] [µM] | SMILES | IC50 [3] [µM] | IC50 [4] [µM] | IC50 [5] [µM] | IC50 [6] [µM] | also measured |
| --- | --- | --- | --- | --- | --- | --- | --- |
| 0.028 | 0.0043 | O=C(CCCCCOc1ccc2cc1COC/C=C/COCc1cccc(c1)-c1ccnc(n1)N2)NO | 8.07 | 2.56 | 8.11 | 4.81 | IC50 (Histone deacetylase 1): 4.07 µM; IC50 [7]: > 4 µM; IC50 (cells): > 2 µM; IC50 [8]: 2.9 µM |
| 0.51 | – | O=C(CCCOc1ccc2cc1COC/C=C/COCc1cccc(c1)-c1ccnc(n1)N2)NO | 5.91 | 3.64 | 4.61 | 2.78 | IC50 (Histone deacetylase 1): 2.4 µM |
| – | 0.047 | O=C(O)CCCOc1ccc2cc1COC/C=C/COCc1cccc(c1)-c1ccnc(n1)N2 | 53.5 | 124 | – | – | – |
| 0.107 | 0.00245 | O=C(CCCCOc1ccc2cc1COC/C=C/COCc1cccc(c1)-c1ccnc(n1)N2)NO | 12.7 | 1.41 | 10.1 | 7.87 | IC50 (Histone deacetylase 1): 3.09 µM |
| 10 | – | O=C(O)CCCCCCCOc1ccc2cc1COC/C=C/COCc1cccc(c1)-c1ccnc(n1)N2 | 17.1 | 8.04 | 22.8 | 27.7 | IC50 [9]: < 0.039 µM |
| 0.0158 | 0.005 | O=C(CCCCCCCOc1ccc2cc1COC/C=C/COCc1cccc(c1)-c1ccnc(n1)N2)NO | 6.44 | 6.23 | 10.1 | 9.48 | IC50 (Histone deacetylase 1): 2.34 µM; IC50 [7]: > 4 µM; IC50 (cells): > 2 µM; IC50 [8]: 2.48 µM; IC50 [11]: 5.26 µM; selectivity ratio [12]: 1.8; half-life at 3 µM [13]: 21 to 23.4 min; CLint scaled at 3 µM [14]: 200 to 225 mL/min/kg |
| 45 | – | O=C(O)CCCCCOc1ccc2cc1COC/C=C/COCc1cccc(c1)-c1ccnc(n1)N2 | 19.9 | 41 | – | – | IC50 [9]: < 0.039 µM |
| 2.8 | 0.00257 | O=C(O)CCCCCCOc1ccc2cc1COC/C=C/COCc1cccc(c1)-c1ccnc(n1)N2 | 12 | 6.06 | 8.76 | 20 | – |
